From the RNAGym collection of RNA variant scans (doi:10.1101/gad.245936.114) come the findings set out here.

Variants at the floor of the assay were thinned out. Some results are limits rather than exact numbers.

Sequences and labels used below:
B1: tRNA (parent)
chain: CUCUCGGUAGCCAAGUUGGUUUAAGGCGCAAGACUUUAAUUUAUCACUACGAAAUCUUGAGAUCGGGCGUUCGACUCGCCCCCGGGAGAUUUUUUCCUCGAGCAA

The variants in this data set derive from B1. The experiment in a line: nonsense suppression (GFP-seq) (ratio to wild type); higher = more function; SUP4oc tRNA, yeast GFP reporter sort-seq. In a few lines: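 Sorted GFP/RFP bins of yeast were each Illumina-sequenced with a phred ≥30 cutoff; the cells held a genome-integrated ochre-suppressor tRNA variant from a library with ~3% random mutations, a galactose-driven GFP ochre reporter, and RFP. Culture was in raffinose/galactose medium containing 80 mg/L adenine. Nonsense suppression, termed GFPSEQ, is the median GFP/RFP of the bins weighted by each variant's estimated cell share per bin, relative to the unmutated parent tRNA, for variants reaching ≥100 reads and ≥30 cells.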
In the case of CUCUCGGUAGCCAAGUUGGUUUAAGGCGCAAGACUUUAAUUUAUCACUACGAAAUCUUGAGAUCGGGCGUUCGACUCACCGCCGGGAGAUUUUUUCCUCGAGCAA [G78A C81G], the nonsense suppression amounted to 0.0732.
The figure for CUCUCGGUAGCCAAGUUGGUUUAAGGCGCAAGACUUUAAUUUAUCACUACGAAAUCUUGAGAUCGGGCGUUCGACAAGCCCCCGGGAGAUUUUUUCCUCGAGCAA [U76A C77A] is no more than 0.026; for CUCUCGGUAGCCAAGUUGGUUUAAGGCGCAAGACUUUAAUUUAUCACUACGAAAUCUUGAGAUCGGGCGUUCGGCUCGCCCCCCGGAGAUUUUUUCCUCGAGCAA [A74G G84C] it is no more than 0.026; for CUCUCGGUAGCCAAGUUGGUUUAAGGCGCAAGACUUUAAUUUAUCACUACGAAAUCUUGAGAUCGGGCGUUCGACUCACCCCCGGGGGAUUUUUUCCUCGAGCAA [G78A A87G] it is 0.294.
The figure for CUCUCGGUAGCCAAGUUGGUUUAAGGCGCAAGACUUUAAUUUAUCACUACGAAAUCUUGAGAUCGGGCGUUCGACUCACCCCCGGGCGAUUUUUUCCUCGAGCAA [G78A A87C] is 0.032; for CUCUCGGUAGCCAAGUUGGUUUAAGGCGCAAGACUUUAAUUUAUCACUACGAAAUCUUGAGAUCGGGCGUUCGACUCACCCCCGGGUGAUUUUUUCCUCGAGCAA [G78A A87U] it is 0.032; for CUCUCGGUAGCCAAGUUGGUUUAAGGCGCAAGACUUUAAUUUAUCACUACGAAAUCUUGAGAUCGGGCGUUCGAAUCGCCCCCGGGAGAUUUUUUCCUCGAGCAA [C75A] it is 0.996.
The figure for CUCUCGGUAGCCAAGUUGGUUUAAGGCGCAAGACUUUAAUUUAUCACUACGAAAUCUUGAGAUCGGGCGUUCGAUUCGCCCCCGGGAGAUUUUUUCCUCGAGCAA [C75U] is 0.972.
Take CUCUCGGUAGCCAAGUUGGUUUAAGGCGCAAGACUUUAAUUUAUCACUACGAAAUCUUGAGAUCGGGCGUUCGAGUCGCCCCCGGGAGAUUUUUUCCUCGAGCAA [C75G]: the nonsense suppression came to 1.04.
The figure for CUCUCGGUAGCCAAGUUGGUUUAAGGCGCAAGACUUUAAUUUAUCACUACGAAAUCUUGAGAUCGGGCGUUCGAUUCACCCCCGGGAGAUUUUUUCCUCGAGCAA [C75U G78A] is 0.9.
In the case of CUCUCGGUAGCCAAGUUGGUUUAAGGCGCAAGACUUUAAUUUAUCACUACGAAAUCUUGAGAUCGGGCGUUCGAUUCCCCCCCGGGAGAUUUUUUCCUCGAGCAA [C75U G78C] it was 1.14; in that of CUCUCGGUAGCCAAGUUGGUUUAAGGCGCAAGACUUUAAUUUAUCACUACGAAAUCUUGAGAUCGGGCGUUCGUCUCGCCCCCCGGAGAUUUUUUCCUCGAGCAA [A74U G84C], no more than 0.026; in that of CUCUCGGUAGCCAAGUUGGUUUAAGGCGCAAGACUUUAAUUUAUCACUACGAAAUCUUGAGAUCGGGCGUUCGGCUCCCCCCCGGGAGAUUUUUUCCUCGAGCAA [A74G G78C], 0.0343.
In the case of CUCUCGGUAGCCAAGUUGGUUUAAGGCGCAAGACUUUAAUUUAUCACUACGAAAUCUUGAGAUCGGGCGUUCGGCUCUCCCCCGGGAGAUUUUUUCCUCGAGCAA [A74G G78U] it was 0.0279; in that of CUCUCGGUAGCCAAGUUGGUUUAAGGCGCAAGACUUUAAUUUAUCACUACGAAAUCUUGAGAUCGGGCGUUCGAAUCGUCCCCGGGAGAUUUUUUCCUCGAGCAA [C75A C79U], 1.21.
CUCUCGGUAGCCAAGUUGGUUUAAGGCGCAAGACUUUAAUUUAUCACUACGAAAUCUUGAGAUCGGGCGUUCGACCCGCCUCCGGGAGAUUUUUUCCUCGAGCAA [U76C C81U]: the nonsense suppression was 0.0575.
In the case of CUCUCGGUAGCCAAGUUGGUUUAAGGCGCAAGACUUUAAUUUAUCACUACGAAAUCUUGAGAUCGGGCGUUCGACUUGACCCAGGGAGAUUUUUUCCUCGAGCAA [C77U C79A C83A] it was no more than 0.026; in that of CUCUCGGUAGCCAAGUUGGUUUAAGGCGCAAGACUUUAAUUUAUCACUACGAAAUCUUGAGAUCGGGCGUUCGACACGCUCCCGGGAGAUUUUUUCCUCGAGCAA [U76A C80U], 0.0419.
The figure for CUCUCGGUAGCCAAGUUGGUUUAAGGCGCAAGACUUUAAUUUAUCACUACGAAAUCUUGAGAUCGGGCGUUCGACACGCCCCCGUGAGAUUUUUUCCUCGAGCAA [U76A G85U] is 0.0588; for CUCUCGGUAGCCAAGUUGGUUUAAGGCGCAAGACUUUAAUUUAUCACUACGAAAUCUUGAGAUCGGGCGUUCGAGUCCCCCCAGGGAGAUUUUUUCCUCGAGCAA [C75G G78C C83A] it is no more than 0.026; for CUCUCGGUAGCCAAGUUGGUUUAAGGCGCAAGACUUUAAUUUAUCACUACGAAAUCUUGAGAUCGGGCGUUCGUCUCACCCCCGGGAGAUUUUUUCCUCGAGCAA [A74U G78A] it is 0.0557.
In the case of CUCUCGGUAGCCAAGUUGGUUUAAGGCGCAAGACUUUAAUUUAUCACUACGAAAUCUUGAGAUCGGGCGUUCGACUUGCCCCAGGGAGAUUUUUUCCUCGAGCAA [C77U C83A] it was no more than 0.026; in that of CUCUCGGUAGCCAAGUUGGUUUAAGGCGCAAGACUUUAAUUUAUCACUACGAAAUCUUGAGAUCGGGCGUUCGACACGACCCCGGGAGAUUUUUUCCUCGAGCAA [U76A C79A], no more than 0.026.
CUCUCGGUAGCCAAGUUGGUUUAAGGCGCAAGACUUUAAUUUAUCACUACGAAAUCUUGAGAUCGGGCGUUCGACACGGCCCCGGGAGAUUUUUUCCUCGAGCAA [U76A C79G]: the nonsense suppression is no more than 0.026.
The figure for CUCUCGGUAGCCAAGUUGGUUUAAGGCGCAAGACUUUAAUUUAUCACUACGAAAUCUUGAGAUCGGGCGUUCGACACGCCCUCGGGAGAUUUUUUCCUCGAGCAA [U76A C82U] is no more than 0.026; for CUCUCGGUAGCCAAGUUGGUUUAAGGCGCAAGACUUUAAUUUAUCACUACGAAAUCUUGAGAUCGGGCGUUCGAGUCCCCCCCGGGAGAUUUUUUCCUCGAGCAA [C75G G78C] it is 0.361.
In the case of CUCUCGGUAGCCAAGUUGGUUUAAGGCGCAAGACUUUAAUUUAUCACUACGAAAUCUUGAGAUCGGGCGUUCGACUCACCCCCGGGAGAUUUUUUCCUCGAGCAA [G78A] it was 0.775.
